Measurements published in PubChem BioAssay AID624467 (The Scripps Research Institute Molecular Screening Center, 2012).
Screen size: about 360,000 compounds; about 3,600 (1%) were called active.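 Rule for the calls: active = activation above the mean activation of all test compounds in the run plus 3 SD (cut at about 38% in these data); inactive = the rest.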 This excerpt belongs to a sample that is enriched for actives.

Target: Trace amine-associated receptor 1 (Homo sapiens) (UniProt Q96RJ0)
Assay: activators of TAAR1 calcium mobilization – Fluo-8 calcium fluorescence, CHO RD-HGA16 cells, primary screen (AID 624467)
Conditions: CHO RD-HGA16 TAAR1, Fluo-8 calcium fluorescence; at 3 µM; stronger effect = higher value; vehicle wells 0%, saturating PEA agonist 100%
Procedure, shortened: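 Benchmarks: low control DMSO, high control PEA (EC100); System: CHO RD-HGA16 cells carrying human TAAR1 plus Gα16; Detection: Fluo-8 fluorescence, 5 s baseline then 140 s kinetic read; Schedule: 17-24 h plating, Fluo-8 75 min 37 °C, 30 min RT; Read-out basis: % activation from peak over basal fluorescence ratio, DMSO-to-PEA scaled.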

Chain of Trace amine-associated receptor 1 (Homo sapiens) (Q96RJ0 whole entry, looked up): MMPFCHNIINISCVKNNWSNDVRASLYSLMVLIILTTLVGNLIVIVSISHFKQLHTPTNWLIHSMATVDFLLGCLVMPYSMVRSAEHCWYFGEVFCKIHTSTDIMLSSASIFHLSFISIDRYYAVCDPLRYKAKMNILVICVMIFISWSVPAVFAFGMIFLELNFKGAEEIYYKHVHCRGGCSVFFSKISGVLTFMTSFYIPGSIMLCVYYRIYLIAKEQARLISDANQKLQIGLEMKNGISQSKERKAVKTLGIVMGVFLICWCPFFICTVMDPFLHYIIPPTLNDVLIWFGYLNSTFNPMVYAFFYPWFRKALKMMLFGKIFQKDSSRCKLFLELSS

activation, inactive:
COc1cccc(CNc2nc(NCc3ccccc3OC)nc3ccsc23)c1 3.04%, COC(=O)[C@]12C[C@H](CC(=O)NCc3cccc(C(F)(F)F)c3)C(=O)N(Cc3ccc4c(c3)OCO4)C1=C[C@H](COCc1ccccc1)O[C@@H]2C 1.6%, Cc1ccc(NC(=O)CN(C)C(=O)c2ccc(Cl)c(S(=O)(=O)NCc3ccco3)c2)cc1 1.71%, CCCCOc1ccc(CON(C(C)=O)C(C)=O)cc1Cl -2.24%, COC(=O)c1ccccc1NC(=O)CN(Cc1ccc(Cl)cc1)S(C)(=O)=O 8.09%, CCOC(CNC(=O)C(=O)NCC(c1ccco1)N1CCN(c2ccc(OC)cc2)CC1)OCC (configuration not stated) 3.05%, CCCCNS(=O)(=O)CCNCc1ccccc1OC -1.08%, CC(C)OC(=O)c1cc(NC(=O)C2C3CCC(O3)C2C(=O)O)cc(C(=O)OC(C)C)c1 (configuration not stated) -0.82%, COC(=O)[C@]1(Cc2ccccc2)NC=C(C(=O)c2ccccc2)[C@@H]1c1cccc(OC)c1 0.41%, Nc1ncnc2c1ncn2C1OC(CO)CC1O (configuration not stated) 1.93%, Cc1ccc(O)c(-c2cc(C(=O)NCc3ccccc3)[nH]n2)c1 8.4%, O=C(CCNC(=O)Cn1ccc2ccccc2c1=O)NCCC1=CCCCC1 1.79%, CN(C)CCCNC(=S)N1CCN(c2nc(-c3ccccc3)cs2)CC1 3.41%, CC(=NNC(N)=O)c1ccc(Cl)c(-n2cccc2)c1 0.51%, COc1ccc(NS(=O)(=O)c2cc3c(cc2C)N(C(C)=O)CCO3)cc1 1.33%, CN[C@H]1C[C@H]2c3[nH]c4c(-c5ccccc5)cccc4c3CCN2C(=O)[C@H]1[C@H](C)O 4.95%, CC(=O)C1=C(C)N(Cc2ccc(Cl)cc2)C(=S)NC1c1ccc(F)cc1 (configuration not stated) -0.39%, Cc1cc(N2CCOCC2)nc2ccc(NC(=S)N3CCN(Cc4ccccc4)CC3)cc12 7.44%, O=C(CN(c1cccc(Cl)c1)S(=O)(=O)c1ccccc1)NN=C1CCCC1 -0.99%, Cc1ccc2nc(C)c3c(c2c1)N(c1ccccc1)CC3 1.22%, CN1CCCCC(NC(=O)C(C)(C)C)C1=O (configuration not stated) 3.02%

activation, active:
CC1(c2ccc(Cl)cc2)NC(=O)N(CC(=O)c2ccc3c(c2)OCO3)C1=O (configuration not stated) 48.4%, COc1ccc(OC)c(C(c2nnnn2C(C)(C)C)N2CCc3ccccc3C2)c1 (configuration not stated) 64.7%, Cc1ccccc1CN1C(=O)c2ccccc2Sc2ccc(C(=O)NCCCN3CCOCC3)cc21 40.1%, COc1cccc(CNc2nc(NCc3cccs3)nc3ccsc23)c1 39%, Cc1ccc(NC(=O)CCN2CCc3ccccc3C2)cc1 88.5%, CCCCCOc1ccc(CSC2=NCCN2)cc1[N+](=O)[O-] 40.3%
